The nature of experiment [1]: Effective concentration required to inhibit HIV-1 induced cytopathicity in MT-4 cells. The note with it: Human immunodeficiency virus 1, MT4. The class given is functional, cell-based. The method, boiled down:
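MT-4 cells (5×10^5 cells/mL) were infected with HIV-1 at 100 CCID50 per mL of cell suspension and incubated with serial compound dilutions for 5 days. Viable cells were counted by trypan blue staining. EC50 = concentration reducing virus-induced loss of viable MT-4 cells by 50%.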
On the technique in general: Protection from cytopathic effect is a common read-out in antiviral testing.

For experiment [2], the system named is MT4. Briefly: Cytotoxic concentration required to inhibit the viability of MT-4 cells. The format is functional. The note with it: Homo sapiens. The method, boiled down:
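Mock-infected MT-4 cells (5×10^5 cells/mL) were cultured with serial dilutions of test compound for 5 days. Viable cells were counted by trypan blue staining. CC50 = concentration reducing the number of viable mock-infected MT-4 cells by 50%.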

The test system of experiment [3] is Human immunodeficiency virus 2. Briefly: Effective concentration required to inhibit HIV-2 induced cytopathicity in MT-4 cells. The format is functional, organism-based. The note with it: Human immunodeficiency virus 2, MT4.
The subject of experiment [4] is Human immunodeficiency virus 1. Kind of experiment: Selectivity index expressed as the ratio of CC50/EC50 of MT-4 cell lines.
Experiment [5] deals with CCRF-CEM. Kind of experiment: Effective concentration required to inhibit HIV- induced giant cell formation in CEM cells. The class given is functional, cell-based. The note with it: Homo sapiens. The method, boiled down:
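CEM cells (5×10^5 cells/mL) were infected with HIV-1 at 100 CCID50 per mL of cell suspension and mixed with compound dilutions. Syncytia were scored microscopically after 4 days. EC50 = concentration reducing syncytium number by 50%.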

Where only a bound is given, the exact number is not on record here.

One may read the EC50 as the concentration giving half of the maximal effect. The CC50 is the concentration that lowers cell viability or growth by half. A lower CC50 goes with harm at low concentration. As to `CC(C)(C)[Si](C)(C)OC[C@H]1O[C@@H](n2cnc3c(O)ncnc32)[C@H](O[Si](C)(C)C(C)(C)C)[C@]12OS(=O)(=O)C=C2N`, the EC50 was 158 nM in experiment [1] and above 7 µM in experiment [3]. This compound showed a CC50 in experiment [2] of 14 µM. Besides, in experiment [4], the Selectivity index amounted to 89.
Take `CC(C)(C)[Si](C)(C)OC[C@H]1O[C@@H](n2cnc3c(N)ncnc32)[C@H](O[Si](C)(C)C(C)(C)C)[C@]12OS(=O)(=O)C=C2N`: the EC50 was 278 nM in experiment [1] and above 14 µM in experiment [3]. Besides, in experiment [2], the cytotoxic concentration (CC50) was found to be 13 µM. Also, the Selectivity index in experiment [4] is on record as 47.
With `Cn1cnc2c(ncn2[C@@H]2O[C@H](CO[Si](C)(C)C(C)(C)C)[C@@]3(OS(=O)(=O)C=C3N)[C@H]2O[Si](C)(C)C(C)(C)C)c1=O`, the EC50 in experiment [5] is 101 nM; in experiment [1] it was 514 nM; in experiment [3], above 150 µM. For the same compound, in experiment [2], the CC50 was above 150 µM. The Selectivity index in experiment [4] is on record as above 292.
On to `COc1ccc(C(Nc2ncnc3c2ncn3[C@@H]2O[C@H](CO[Si](C)(C)C(C)(C)C)[C@]3(OS(=O)(=O)C=C3N)[C@H]2O[Si](C)(C)C(C)(C)C)(c2ccccc2)c2ccccc2)cc1`, for which the EC50 in experiment [1] was above 100000 nM; in experiment [3], above 100 µM. This compound came in with a CC50 in experiment [2] of 191 µM. Also, in experiment [4], the Selectivity index is reported as below 1.9.
In the case of `CC(C)(C)[Si](C)(C)OC[C@H]1O[C@@H](n2cnc3c(N)ncnc32)[C@H](O[Si](C)(C)C(C)(C)C)[C@@]12OS(=O)(=O)C=C2N`, the EC50 in experiment [1] was above 2700 nM; in experiment [3], above 2.7 µM. In addition, in experiment [2], the CC50 turned out to be 7.3 µM. In addition, the Selectivity index in experiment [4] is recorded as below 2.7.
In the same order, the values of `COc1ccc(C(Nc2ncnc3c2ncn3[C@@H]2O[C@H](CO[Si](C)(C)C(C)(C)C)[C@@]3(OS(=O)(=O)C=C3N)[C@H]2O[Si](C)(C)C(C)(C)C)(c2ccccc2)c2ccccc2)cc1` are above 100000 nM, above 100 µM, 192 µM and below 1.9.
Consider `CCn1cnc2ncn([C@@H]3O[C@H](CO[Si](C)(C)C(C)(C)C)[C@@]4(OS(=O)(=O)C=C4N)[C@H]3O[Si](C)(C)C(C)(C)C)c2c1=O`, for which the EC50 in experiment [5] is 172 nM; in experiment [1], 604 nM; in experiment [3], above 150 µM. In experiment [2], this compound registered a CC50 above 150 µM. Also, the Selectivity index in experiment [4] is recorded as above 248.
For `CC(C)(C)[Si](C)(C)OC[C@H]1O[C@@H](n2c(=O)[nH]c(=O)c3[nH]cnc32)[C@H](O[Si](C)(C)C(C)(C)C)[C@]12OS(=O)(=O)C=C2N`, the EC50 in experiment [5] was 2300 nM; in experiment [1] it was 2700 nM; in experiment [3] it was above 7 µM. Further, half-maximal cytotoxicity in experiment [2] (CC50) was put at 14 µM. Besides, the Selectivity index in experiment [4] turned out to be 5.2.
In the same order, the values of `CC(C)(C)[Si](C)(C)OC[C@H]1O[C@@H](n2cnc3[nH]c(=O)[nH]c(=O)c32)[C@H](O[Si](C)(C)C(C)(C)C)[C@]12OS(=O)(=O)C=C2N` are 126 nM, 358 nM, above 7 µM, 13 µM and 36.
As for `CC(C)(C)[Si](C)(C)OC[C@H]1O[C@@H](n2cnc3ncn([C@@H]4O[C@H](CO[Si](C)(C)C(C)(C)C)[C@@]5(OS(=O)(=O)C=C5N)[C@H]4O[Si](C)(C)C(C)(C)C)c3c2=O)[C@H](O[Si](C)(C)C(C)(C)C)[C@]12OS(=O)(=O)C=C2N`, the concentration for a half-maximal effect (EC50) was above 150000 nM in experiment [1] and above 150 µM in experiment [3]. This compound came in with a CC50 in experiment [2] above 150 µM. Moreover, the Selectivity index in experiment [4] is reported as below 1.
Regarding `CC(C)(C)[Si](C)(C)OC[C@H]1O[C@@H](n2cnc3ccccc32)[C@H](O[Si](C)(C)C(C)(C)C)[C@]12OS(=O)(=O)C=C2N`, the figures for the EC50 in experiment [1] and in experiment [3] were 3100 nM and above 7 µM, respectively. In addition, half-maximal cytotoxicity in experiment [2] (CC50) was put at 15 µM. In experiment [4], the Selectivity index is listed as 4.8.
As for `CC(C)(C)[Si](C)(C)OC[C@H]1O[C@@H](n2cnc3ncnc(O)c32)[C@H](O[Si](C)(C)C(C)(C)C)[C@]12OS(=O)(=O)C=C2N`, the EC50 is 173 nM in experiment [1] and above 7 µM in experiment [3]. In experiment [2], the CC50 turned out to be 15 µM. In addition, in experiment [4], the Selectivity index is on record as 86.
For `Cn1cnc2ncn([C@@H]3O[C@H](CO[Si](C)(C)C(C)(C)C)[C@@]4(OS(=O)(=O)C=C4N)[C@H]3O[Si](C)(C)C(C)(C)C)c2c1=O`, the EC50 is 67 nM in experiment [5], 201 nM in experiment [1] and above 100 µM in experiment [3]. Further, in experiment [2], half-maximal cytotoxicity (CC50) was put at 156 µM. In addition, the Selectivity index in experiment [4] was determined as 776.
As for `CC(C)(C)[Si](C)(C)OC[C@H]1O[C@@H](n2cnc3cncnc32)[C@H](O[Si](C)(C)C(C)(C)C)[C@]12OS(=O)(=O)C=C2N`, the concentration giving a half-maximal response (EC50) in experiment [5] is 74 nM; in experiment [1] it was 177 nM; in experiment [3], above 7 µM. Moreover, the CC50 in experiment [2] was determined as 13 µM. Besides, in experiment [4], the Selectivity index was determined as 73.
For the compound `CN(C)c1ncnc2c1ncn2[C@@H]1O[C@H](CO[Si](C)(C)C(C)(C)C)[C@@]2(OS(=O)(=O)C=C2N)[C@H]1O[Si](C)(C)C(C)(C)C`, the concentration giving a half-maximal response (EC50) is 646 nM in experiment [5], 389 nM in experiment [1] and above 30 µM in experiment [3]. Also, the CC50 in experiment [2] is 15 µM. In addition, in experiment [4], the Selectivity index was 39.
For `CNc1ncnc2c1ncn2[C@@H]1O[C@H](CO[Si](C)(C)C(C)(C)C)[C@@]2(OS(=O)(=O)C=C2N)[C@H]1O[Si](C)(C)C(C)(C)C`, the EC50 was 161 nM in experiment [5], 146 nM in experiment [1] and above 7 µM in experiment [3]. Further, in experiment [2], it took 14 µM to reach half-maximal cytotoxicity (CC50). Moreover, the Selectivity index in experiment [4] amounted to 96.
Regarding `COc1ncnc2c1ncn2[C@@H]1O[C@H](CO[Si](C)(C)C(C)(C)C)[C@@]2(OS(=O)(=O)C=C2N)[C@H]1O[Si](C)(C)C(C)(C)C`, the EC50 in experiment [5] is 469 nM; in experiment [1] it was 141 nM; in experiment [3] it was above 30 µM. Also, the CC50 in experiment [2] was determined as 21 µM. In addition, in experiment [4], the Selectivity index is recorded as 149.
